Data taken from ChEMBL document CHEMBL4020721 (Eur J Med Chem, 2017).

How the values were obtained:
[1] = Intrinsic clearance in rat liver microsomes assessed per mg protein at 1 uM preincubated for 5 mins followed by NADPH addition measured after 5 to 30 mins by LC-MS/MS analysis; type: ADME, microsome; details: read-out: CLH
Summary of the method: (§1)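 Microsomes (0.5 mg/ml) with 1 µM compound were preincubated 5 min at 37°C in 100 mM phosphate buffer pH 7.4, then started with 1 mM NADPH. Samples were taken at 0, 5, 10 and 30 min, quenched with acetonitrile/tinidazole and run by LC-MS/MS. CLint = k / microsomal protein concentration. Midazolam was the positive control.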

[2] = molecular target: Cytochrome P450 3A4 (Homo sapiens, UniProt P08684); assay: (§2) Reversible inhibition of CYP3A4 in human liver microsomes at 10 uM after 20 mins in presence of NADPH by LC-MS/MS analysis; type: ADME; details: microsomes, 20 min, 10 µM
[3] = test system: SNU-5; assay: Growth inhibition of human SNU5 cells after 72 hrs by CCK-8 assay; type: functional, cell-based; details: Homo sapiens, SNU-5, 72 h
[4] = Drug recovery in human liver microsomes at 1 uM measured after 30 mins by LC-MS/MS analysis; type: ADME, microsome; details: liver microsomes, read-out: Drug recovery
Summary of the method: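 Liver microsomes (0.5 mg/ml) were incubated with 1 µM compound at 37°C in 100 mM phosphate buffer pH 7.4 without NADPH for 30 min. Reactions were quenched with acetonitrile/tinidazole internal standard and analysed by LC-MS/MS. Recovery (%) was taken from the compound/internal standard peak area ratio.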

[5] = Intrinsic clearance in human liver microsomes assessed per mg protein at 1 uM preincubated for 5 mins followed by NADPH addition measured after 5 to 30 mins by LC-MS/MS analysis; type: ADME, microsome; details: read-out: CLH; summary of the method: as §1
[6] = molecular target: T1, CYP2C19 (Homo sapiens, UniProt P33261); assay: Time dependent irreversible inhibition of CYP2C19 in human liver microsomes at 10 uM preincubated with compound followed by NADPH addition by LC-MS/MS analysis; type: ADME
Summary of the method: (§3)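 HLM (0.2 mg/ml) with 10 µM compound were preincubated 0, 5, 10 or 20 min at 37°C with 1 mM NADPH or PBS. Substrate cocktail (halved concentrations) plus NADPH was then added for 10 min. Metabolites were measured by LC-MS/MS. Kobs is the slope of relative activity versus preincubation time.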

[7] = Drug recovery in monkey liver microsomes at 1 uM measured after 30 mins by LC-MS/MS analysis
[8] = molecular target: T2, CYP1A2 (Homo sapiens, UniProt P05177); assay: Time dependent irreversible inhibition of CYP1A2 in human liver microsomes at 10 uM preincubated with compound followed by NADPH addition by LC-MS/MS analysis; type: ADME; details: liver microsomes; summary of the method: as §3
T2 sequence (P05177 whole entry): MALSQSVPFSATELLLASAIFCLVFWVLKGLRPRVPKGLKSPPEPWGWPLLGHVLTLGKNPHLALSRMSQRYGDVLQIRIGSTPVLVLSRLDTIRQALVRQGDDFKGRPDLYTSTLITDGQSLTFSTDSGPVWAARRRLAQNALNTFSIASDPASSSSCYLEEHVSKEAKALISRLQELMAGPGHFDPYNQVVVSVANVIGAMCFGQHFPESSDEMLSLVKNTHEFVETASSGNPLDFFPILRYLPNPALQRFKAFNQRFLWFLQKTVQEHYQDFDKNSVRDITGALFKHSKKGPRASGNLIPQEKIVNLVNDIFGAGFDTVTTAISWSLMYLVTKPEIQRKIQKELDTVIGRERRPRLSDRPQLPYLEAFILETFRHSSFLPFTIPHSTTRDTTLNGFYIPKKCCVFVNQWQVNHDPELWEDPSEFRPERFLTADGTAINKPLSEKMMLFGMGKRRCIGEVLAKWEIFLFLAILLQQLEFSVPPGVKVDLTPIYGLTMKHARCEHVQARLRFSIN

[9] = Drug recovery in rat liver microsomes at 1 uM measured after 30 mins by LC-MS/MS analysis; type: ADME, microsome; details: liver microsomes, read-out: Drug recovery
[10] = Intrinsic clearance in monkey liver microsomes assessed per mg protein at 1 uM preincubated for 5 mins followed by NADPH addition measured after 5 to 30 mins by LC-MS/MS analysis; details: for microsomal CLint at 1 µM: liver microsomes, read-out: CLH
[11] = molecular target: T3, CYP3A4 (Homo sapiens, UniProt P08684); assay: Time dependent irreversible inhibition of CYP3A4 in human liver microsomes at 10 uM preincubated with compound followed by NADPH addition by LC-MS/MS analysis; type: ADME; details: liver microsomes; summary of the method: as §3
[12] = test system: NCI-H1993; assay: Growth inhibition of human NCI-H1993 cells after 72 hrs by CCK-8 assay; type: functional, cell-based; details: Homo sapiens, NCI-H1993, 72 h
[13] = molecular target: T4, CYP2D6 (Homo sapiens, UniProt P10635); assay: Time dependent irreversible inhibition of CYP2D6 in human liver microsomes at 10 uM preincubated with compound followed by NADPH addition by LC-MS/MS analysis; type: ADME; details: liver microsomes; summary of the method: as §3
[14] = molecular target: T5, CYP2C9 (Homo sapiens, UniProt P11712); assay: Time dependent irreversible inhibition of CYP2C9 in human liver microsomes at 10 uM preincubated with compound followed by NADPH addition by LC-MS/MS analysis; type: ADME; details: liver microsomes; summary of the method: as §3
[15] = molecular target: Cytochrome P450 2C9 (Homo sapiens, UniProt P11712); assay: (§4) Reversible inhibition of CYP2C9 in human liver microsomes at 10 uM after 20 mins by in presence of NADPH LC-MS/MS analysis; type: ADME; details: microsomes, 20 min, 10 µM
[16] = molecular target: Cytochrome P450 2C19 (Homo sapiens, UniProt P33261); assay: (§5) Reversible inhibition of CYP2C19 in human liver microsomes at 10 uM after 20 mins in presence of NADPH by LC-MS/MS analysis; type: ADME; details: microsomes, 20 min, 10 µM
[17] = molecular target: Hepatocyte growth factor receptor (Homo sapiens, UniProt P08581); assay: Inhibition of c-MET (unknown origin) using TK substrate-biotin peptide as substrate preincubated for 5 to 10 mins followed by ATP addition measured after 30 mins by HTRF assay
[18] = molecular target: T3, CYP3A4; assay: as §2; type: ADME; details: liver microsomes
[19] = molecular target: T2, CYP1A2; assay: Reversible inhibition of CYP1A2 in human liver microsomes at 10 uM after 20 mins in presence of NADPH by LC-MS/MS analysis; type: ADME
[20] = molecular target: T4, CYP2D6; assay: Reversible inhibition of CYP2D6 in human liver microsomes at 10 uM after 20 mins in presence of NADPH by LC-MS/MS analysis; type: ADME; details: liver microsomes
[21] = molecular target: T5, CYP2C9; assay: as §4; type: ADME; details: liver microsomes
[22] = molecular target: T1, CYP2C19; assay: as §5; type: ADME; details: liver microsomes

Sequence of Cytochrome P450 2C9 (P11712 whole entry): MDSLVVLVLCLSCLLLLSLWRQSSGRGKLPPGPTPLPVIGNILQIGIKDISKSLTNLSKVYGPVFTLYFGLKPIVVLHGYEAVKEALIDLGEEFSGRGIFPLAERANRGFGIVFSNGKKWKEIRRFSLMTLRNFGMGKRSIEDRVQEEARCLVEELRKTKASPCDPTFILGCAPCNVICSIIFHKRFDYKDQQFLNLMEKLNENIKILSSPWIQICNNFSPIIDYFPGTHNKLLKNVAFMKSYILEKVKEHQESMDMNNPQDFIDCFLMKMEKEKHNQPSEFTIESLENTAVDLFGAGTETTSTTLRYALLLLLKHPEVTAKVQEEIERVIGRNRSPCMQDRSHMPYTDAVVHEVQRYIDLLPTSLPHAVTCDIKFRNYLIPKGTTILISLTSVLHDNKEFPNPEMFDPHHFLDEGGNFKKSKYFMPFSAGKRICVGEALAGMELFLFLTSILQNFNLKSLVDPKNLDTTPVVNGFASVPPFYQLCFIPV
T5 sequence (P11712 whole entry): as above
Sequence of Cytochrome P450 2C19 (P33261 whole entry): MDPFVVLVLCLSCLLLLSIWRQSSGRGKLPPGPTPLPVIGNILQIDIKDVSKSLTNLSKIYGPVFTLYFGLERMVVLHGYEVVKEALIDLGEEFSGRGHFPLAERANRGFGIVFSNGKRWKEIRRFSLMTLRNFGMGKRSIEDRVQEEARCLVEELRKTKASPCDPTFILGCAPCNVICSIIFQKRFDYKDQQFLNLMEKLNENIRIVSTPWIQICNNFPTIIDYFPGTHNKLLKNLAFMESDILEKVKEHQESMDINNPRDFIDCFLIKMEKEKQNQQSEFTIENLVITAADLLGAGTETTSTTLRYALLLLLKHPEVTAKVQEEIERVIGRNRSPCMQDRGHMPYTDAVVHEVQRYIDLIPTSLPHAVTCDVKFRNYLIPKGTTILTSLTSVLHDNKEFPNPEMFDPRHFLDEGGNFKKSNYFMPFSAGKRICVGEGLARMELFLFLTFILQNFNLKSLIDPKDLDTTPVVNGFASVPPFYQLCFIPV
T1 sequence (P33261 whole entry): as above
T3 sequence (P08684 whole entry): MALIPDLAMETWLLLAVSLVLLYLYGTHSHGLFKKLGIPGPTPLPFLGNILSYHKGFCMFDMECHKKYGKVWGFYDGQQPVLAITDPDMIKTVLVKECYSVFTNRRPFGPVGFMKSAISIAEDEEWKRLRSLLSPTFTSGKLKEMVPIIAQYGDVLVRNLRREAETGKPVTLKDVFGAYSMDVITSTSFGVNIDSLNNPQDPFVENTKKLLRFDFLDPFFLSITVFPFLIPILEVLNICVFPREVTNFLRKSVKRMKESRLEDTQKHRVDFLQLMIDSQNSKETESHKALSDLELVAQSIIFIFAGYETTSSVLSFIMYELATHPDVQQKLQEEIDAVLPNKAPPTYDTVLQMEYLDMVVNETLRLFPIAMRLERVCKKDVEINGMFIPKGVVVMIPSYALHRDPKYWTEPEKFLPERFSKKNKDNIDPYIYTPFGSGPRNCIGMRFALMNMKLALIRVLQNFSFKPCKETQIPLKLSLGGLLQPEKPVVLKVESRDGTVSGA
T4 sequence (P10635 whole entry): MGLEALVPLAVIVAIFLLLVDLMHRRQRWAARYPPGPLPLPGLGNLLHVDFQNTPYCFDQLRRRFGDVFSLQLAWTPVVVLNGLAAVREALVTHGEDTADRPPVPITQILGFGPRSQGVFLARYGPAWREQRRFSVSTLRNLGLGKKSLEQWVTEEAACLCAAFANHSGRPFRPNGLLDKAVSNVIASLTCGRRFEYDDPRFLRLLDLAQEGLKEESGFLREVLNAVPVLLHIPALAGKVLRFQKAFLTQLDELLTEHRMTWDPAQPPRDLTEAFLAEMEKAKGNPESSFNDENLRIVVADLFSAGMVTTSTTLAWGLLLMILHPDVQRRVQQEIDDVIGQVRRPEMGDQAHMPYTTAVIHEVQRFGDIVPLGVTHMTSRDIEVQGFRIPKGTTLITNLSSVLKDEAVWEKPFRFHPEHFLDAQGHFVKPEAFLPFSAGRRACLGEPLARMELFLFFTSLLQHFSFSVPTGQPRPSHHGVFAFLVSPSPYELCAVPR
Sequence of Hepatocyte growth factor receptor (P08581 whole entry): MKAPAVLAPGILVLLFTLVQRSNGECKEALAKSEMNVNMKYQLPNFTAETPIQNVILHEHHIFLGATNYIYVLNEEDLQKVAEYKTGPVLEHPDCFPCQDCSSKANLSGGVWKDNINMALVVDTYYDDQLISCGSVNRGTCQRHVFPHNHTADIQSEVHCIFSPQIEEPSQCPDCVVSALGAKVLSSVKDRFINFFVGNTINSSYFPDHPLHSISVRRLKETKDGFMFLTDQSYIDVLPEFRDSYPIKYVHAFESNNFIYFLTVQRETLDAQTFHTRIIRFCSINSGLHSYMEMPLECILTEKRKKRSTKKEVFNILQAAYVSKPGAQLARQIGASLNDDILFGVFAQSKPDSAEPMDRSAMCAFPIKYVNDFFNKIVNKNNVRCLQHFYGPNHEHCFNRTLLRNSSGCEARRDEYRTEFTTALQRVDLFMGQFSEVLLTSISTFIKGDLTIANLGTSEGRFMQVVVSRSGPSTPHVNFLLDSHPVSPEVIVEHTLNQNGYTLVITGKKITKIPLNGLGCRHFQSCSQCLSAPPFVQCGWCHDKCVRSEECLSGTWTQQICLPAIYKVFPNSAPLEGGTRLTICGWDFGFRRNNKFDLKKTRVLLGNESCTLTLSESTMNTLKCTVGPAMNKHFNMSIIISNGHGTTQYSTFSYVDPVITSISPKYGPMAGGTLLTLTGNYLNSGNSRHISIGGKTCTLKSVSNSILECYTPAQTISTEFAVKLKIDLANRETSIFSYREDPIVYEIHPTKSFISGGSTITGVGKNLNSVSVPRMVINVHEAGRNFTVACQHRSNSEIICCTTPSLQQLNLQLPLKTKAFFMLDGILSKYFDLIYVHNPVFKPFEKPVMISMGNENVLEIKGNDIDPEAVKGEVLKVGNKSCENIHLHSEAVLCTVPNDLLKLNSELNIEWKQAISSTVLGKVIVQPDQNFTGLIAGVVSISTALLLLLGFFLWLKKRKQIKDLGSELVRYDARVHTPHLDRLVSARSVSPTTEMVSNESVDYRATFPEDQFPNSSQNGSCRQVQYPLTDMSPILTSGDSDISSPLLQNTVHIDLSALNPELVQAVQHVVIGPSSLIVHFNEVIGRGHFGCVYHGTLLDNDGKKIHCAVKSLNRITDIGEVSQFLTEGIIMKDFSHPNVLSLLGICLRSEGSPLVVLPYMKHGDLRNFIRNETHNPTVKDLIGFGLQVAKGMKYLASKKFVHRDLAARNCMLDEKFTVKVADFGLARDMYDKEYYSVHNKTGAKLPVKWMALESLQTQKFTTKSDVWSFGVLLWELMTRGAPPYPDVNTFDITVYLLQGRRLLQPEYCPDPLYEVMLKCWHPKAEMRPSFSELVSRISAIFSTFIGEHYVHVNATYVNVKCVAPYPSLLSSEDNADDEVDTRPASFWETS
Sequence of Cytochrome P450 3A4 (P08684 whole entry): as the sequence (P08684 whole entry) above

microsomal CLint at 1 µM [1] [µL/min/mg]	IC50 [3] [nM]	remaining at 0.5 h, 1 µM [4] [%]	microsomal CLint at 1 µM [5] [µL/min/mg]	inhibition at 10 µM [6] [%]	remaining at 0.5 h, 1 µM [7] [%]	inhibition at 10 µM [8] [%]	remaining at 0.5 h, 1 µM [9] [%]	microsomal CLint at 1 µM [10] [µL/min/mg]	inhibition at 10 µM [11] [%]	IC50 [12] [nM]	inhibition at 10 µM [13] [%]	inhibition at 10 µM [14] [%]	further results	Structure (SMILES)
61	1.2	104	22	< 50	90	< 50	94	78	< 50	0.9	< 50	< 50	inhibition (INH) [2]: Active	CC(c1ccc2ncc(-c3cnn(C)c3)cc2c1)n1nnc2ncc(-c3ccncc3)nc21 (stereo not given)
6	1.8	105		< 50	108	< 50	104	16	< 50	0.2	< 50	< 50	inhibition (INH) [15]: Active; inhibition (INH) [16]: Active	CC(c1ccc2ncc(-c3cnn(C)c3)cc2c1)n1nnc2ncc(-c3cnn(CCO)c3)nc21 (stereo not given)
	7.2									3.5				CC(c1c(F)cc2ncc(-c3ccc(F)cc3)cc2c1F)n1nnc2ncc(-c3ccncc3)nc21 (stereo not given)
	2.2									2.6				CC(c1c(F)cc2ncc(-c3ccc(F)cc3)cc2c1F)n1nnc2ncc(-c3cnn(C)c3)nc21 (stereo not given)
28	2.2	105	16		109		97	112		1.2				CC(c1ccc2ncc(-c3ccc(F)cc3)cc2c1)n1nnc2ncc(-c3cnn(C)c3)nc21 (stereo not given)
49		92	8		1		79						CLH ([10]; microsomes, 1 µM): Nd(Unstable)	C[C@@H](c1cc2cccnc2cc1F)n1cnc2ncc(-c3cnn(C)c3)nc21
56	7	105	14		97		91	65		8.7				CC(c1ccc2ncc(-c3ccc(F)cc3)cc2c1)n1nnc2ncc(-c3ccncc3)nc21 (stereo not given)
	2									4.1				CC(c1cc2cc(-c3ccc(F)cc3)cnc2cc1F)n1nnc2ncc(-c3cnn(C)c3)nc21 (stereo not given)
20	1.3	98	8	< 50	102	< 50	97	43	< 50	0.8	< 50	< 50	inhibition (INH) [15]: Active; inhibition (INH) [16]: Active	CC(c1c(F)cc2ncc(-c3cnn(C)c3)cc2c1F)n1nnc2ncc(-c3cnn(CCO)c3)nc21 (stereo not given)
													IC50 [17]: > 100 nM	CC(c1ccc2nc(-c3cnn(C)c3)ccc2c1)n1nnc2ncc(-c3cnn(C)c3)nc21 (stereo not given)
57	3.7	104	15		93		97	119		4.2				CNC(=O)c1ccc(-c2cnc3nnn(C(C)c4ccc5ncc(-c6ccc(F)cc6)cc5c4)c3n2)cc1F (stereo not given)
12	0.6	116	5	< 50	69	< 50	111	24	< 50	1.1	< 50	< 50	inhibition at 20 min, 10 µM [18]: < 50%; inhibition at 20 min, 10 µM [19]: < 50%; inhibition at 20 min, 10 µM [20]: < 50%; inhibition at 20 min, 10 µM [21]: < 50%; inhibition at 20 min, 10 µM [22]: < 50%	CNC(=O)c1ccc(-c2cnc3nnn(C(C)c4cc5cc(-c6cnn(C)c6)cnc5cc4F)c3n2)cc1F (stereo not given)
48	0.9	92	5	< 50	95	< 50	95	187	< 50		< 50	< 50	inhibition (INH) [15]: Active; inhibition (INH) [16]: Active	CNC(=O)c1ccc(-c2cnc3nnn(C(C)c4c(F)cc5ncc(-c6cnn(C)c6)cc5c4F)c3n2)cc1F (stereo not given)
													IC50 [17]: > 100 nM	CC(c1ccc2nc(-c3cnn(C)c3)ccc2c1)n1nnc2ncc(-c3ccc(N)cc3)nc21 (stereo not given)
	6.8									3.6				CC(c1cc2cc(-c3ccc(F)cc3)cnc2cc1F)n1nnc2ncc(-c3ccncc3)nc21 (stereo not given)
